Assay outcomes deposited in PubChem by The Scripps Research Institute Molecular Screening Center.
CHO parental Ca – ATP-evoked calcium signal inhibitors, parental CHO, primary screen, counter-screen for OX1R antagonist project, cell-based, fluorescence, Fluo-8 calcium dye; parental CHO-K1, ATP-induced calcium, Fluo-8 fluorescence; AID 463079, 2010; inhibition, % at 5.6 µM; 0.63% of 330,000 active;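 active = inhibition above that plate's mean sample inhibition plus 3 SD, cut at about 26% in these data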
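Test system: parental CHO cells; detection: calcium-sensitive Fluo-8 fluorescence; evaluation: percent inhibition of calcium signal; also added: ATP as calcium-mobilizing challenge; repeats: one well per compound; control set: ATP-challenged DMSO wells low, unchallenged DMSO wells high; compound: single nominal dose of 5.6 µM per compound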
OX1R antag-1 – antagonists of human orexin 1 receptor (OX1R); Orexin/Hypocretin receptor type 1 (Homo sapiens), O43613; OX1R-expressing cells, FRET antagonist read-out; inhibition, % at 6.6 µM; 1.8% of 330,000 active; in the data active = inhibition mostly above about 38%, no sharp cut-off; inactive = mostly below about 40%
Target sequence (O43613 whole entry, looked up): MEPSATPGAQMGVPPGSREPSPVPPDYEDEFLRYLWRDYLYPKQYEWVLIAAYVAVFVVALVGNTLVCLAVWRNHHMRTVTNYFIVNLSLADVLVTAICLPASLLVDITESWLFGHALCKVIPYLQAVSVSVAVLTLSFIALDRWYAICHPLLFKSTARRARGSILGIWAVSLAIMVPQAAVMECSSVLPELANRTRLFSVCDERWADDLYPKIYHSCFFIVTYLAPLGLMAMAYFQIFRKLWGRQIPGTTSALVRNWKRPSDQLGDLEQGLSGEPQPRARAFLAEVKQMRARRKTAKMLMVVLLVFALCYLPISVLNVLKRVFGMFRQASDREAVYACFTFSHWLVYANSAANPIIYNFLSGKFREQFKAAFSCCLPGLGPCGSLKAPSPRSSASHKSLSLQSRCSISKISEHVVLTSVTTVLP
GalR3 antag – GalR3 antagonists in HEK293 cells, primary screen, cell-based, fluorescence readout; AID 651719, 2012; inhibition, % at 3 µM; HEK293 GalR3-CNG cAMP membrane potential fluorescence; galR3 body fused to GalR1 C-terminus; 0.44% of 360,000 active; Galanin receptor type 3 (Homo sapiens), O60755;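 active = inhibition above the screen-wide average plus 3 SD, cut at about 13% in these data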;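 note: forskolin and galanin both at EC90 stimulate the cells; cAMP rise reported by CNG channel membrane potential dye signal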
Target sequence (O60755 1-299 limits assumed): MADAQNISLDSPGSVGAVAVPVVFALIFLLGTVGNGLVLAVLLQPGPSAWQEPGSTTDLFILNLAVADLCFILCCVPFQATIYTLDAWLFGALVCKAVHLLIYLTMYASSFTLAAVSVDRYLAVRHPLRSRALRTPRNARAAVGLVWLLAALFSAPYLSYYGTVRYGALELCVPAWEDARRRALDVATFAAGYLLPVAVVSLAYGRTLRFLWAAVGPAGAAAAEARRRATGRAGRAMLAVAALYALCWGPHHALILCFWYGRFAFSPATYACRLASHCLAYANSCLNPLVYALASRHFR
GPR7 antagonist – GPR7 receptor antagonists, primary screen, cell-based, fluorescence, single concentration | Neuropeptides B/W receptor type 1 (Homo sapiens), P48145 | GPR7-expressing cells, fluorescence antagonist assay | inhibition, % at 4.4 µM | 1.1% of 290,000 active | AID 1861, 2009; in the data active = inhibition above about 16%, passing the limit was not always enough;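 note: cells stimulated with the agonist NPW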
OX1R antag-2 – OX1R (HCRTR1) antagonists, primary screen, fluorescence, CHO/OX1R cells, Fluo-8 calcium, orexin A | inhibition, % at 5 µM | Fluo-8 calcium fluorescence | AID 434989, 2010 | 0.43% of 330,000 active;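 active = inhibition above its plate's threshold, mean inhibition of all tested compounds on the plate plus 3 SD, cut at about 37% in these data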
GPR7 antag conf – GPR7 receptor antagonists, confirmation, cell-based, fluorescence, single concentration. 52% of 2,400 active. inhibition, % at 4.4 µM. shares compounds with GPR7 antagonist. GPR7-expressing cells, calcium fluorescence antagonist mode. AID 1952, 2009; in the data active = inhibition above about 24%;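 note: stimulated with the GPR7 agonist NPW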
MCHR1 antag – MCHR1 antagonists in cells, counter-screen for GPR7 antagonist project, cell-based, fluorescence, human; shares compounds with GPR7 antagonist; MCHR1-expressing cells, fluorescence antagonist assay; inhibition, % at 4.4 µM; 62% of 2,400 active; AID 2148, 2009; in the data active = inhibition above about 22%
Each line names hits and unclear results; the compound was inactive in the other large screens (follow-up assays come after a bar, where shown). An excerpt weighted towards active compounds, which were near 3.1% of everything screened.

CCCC(=O)Nc1ccc2c(c1)Cc1ccccc1-2	GPR7 antagonist 25.2 | GPR7 antag conf inactive | MCHR1 antag 23.9
Cc1cccc(N(CC(=O)Nc2ccccc2F)S(C)(=O)=O)c1	GPR7 antagonist 27 | GPR7 antag conf inactive | MCHR1 antag inactive
COc1ccc(CN(C)C(=O)c2[nH]c(C)c(C(C)=O)c2C)c(OC)c1OC	GPR7 antagonist 21 | GPR7 antag conf inactive | MCHR1 antag inactive
Cc1nn(-c2ccccc2)c(N)c1Sc1ccc([N+](=O)[O-])cc1	GPR7 antagonist 23 | GPR7 antag conf 33 | MCHR1 antag 55
O=C(c1ccc(Br)cc1)C(CN1CCOCC1)c1ccccc1 (configuration not stated)	GPR7 antagonist 67.4 | GPR7 antag conf 59.0 | MCHR1 antag 85.5
CC(=O)c1ccc(NC(=S)NC(=O)/C=C/c2ccc(F)cc2)cc1	GPR7 antagonist 47.8 (no result: GalR3 antag) | GPR7 antag conf inactive | MCHR1 antag inactive
Cc1ccc(CNS(=O)(=O)c2cc3c4c(c2)CCN4C(=O)CC3)cc1	none (no result: GPR7 antagonist)
NS(=O)(=O)OCCCc1ccccc1	none
Cc1cccc(NS(=O)(=O)c2cccc(C(=O)N3CCN(C/C=C/c4ccccc4)CC3)c2)c1	none (no result: GPR7 antagonist)
CCOn1c(=O)c(-c2ccccc2)[n+]([O-])c2ccccc21	none
COc1ccc(Cl)cc1N(C(=O)c1ccco1)C(C(=O)NC1CCCC1)c1cccnc1 (configuration not stated)	GPR7 antagonist 23 | GPR7 antag conf inactive | MCHR1 antag inactive
C[C@H](CO)N1C[C@H](C)[C@@H](CN(C)C(=O)Nc2ccc(C(F)(F)F)cc2)OCc2cn(nn2)CCCC1=O	none (no result: CHO parental Ca, OX1R antag-1, GPR7 antagonist, OX1R antag-2)
O=C(Nc1ccc(Cl)cc1)C1CCCN(C2=NS(=O)(=O)c3ccccc32)C1 (configuration not stated)	none (no result: GPR7 antagonist)
COC(=O)[C@@H](N[C@H](/C=C/c1ccccc1)[C@@H](O)Cc1ccccc1)c1ccccc1	none (no result: CHO parental Ca, OX1R antag-1, GPR7 antagonist, OX1R antag-2)
CC1CCC/C(=N\NC(=S)NCc2ccccc2)C1 (configuration not stated)	none
CCCCn1c(=NC(=O)c2cccnc2)c(C(=O)OCC)cc2c(=O)n3ccccc3nc21	none (no result: CHO parental Ca, OX1R antag-1, OX1R antag-2)
Cc1ccc(C(OCC(O)CNCc2ccc(F)cc2)c2ccccc2)cc1 (configuration not stated)	GPR7 antagonist 40.6 | GPR7 antag conf 30.2 | MCHR1 antag 65.0
O=C(NCCc1ccccc1)c1cc(S(=O)(=O)N2CCCC2)ccc1F	GPR7 antagonist 26 | GPR7 antag conf inactive | MCHR1 antag inactive
COc1ccc(OC)c(NC(=O)c2cc(S(=O)(=O)NCc3ccco3)ccc2F)c1	none
CC(C)C[C@H]1CN=C(Nc2ccccc2)N1CC1CCC(C)CC1 (some centres not stated)	GPR7 antagonist 33 (no result: GalR3 antag) | GPR7 antag conf 30 | MCHR1 antag 22
CCCNC(=O)c1nnsc1S(=O)(=O)c1ccc(Cl)cc1	GPR7 antagonist 35 (no result: CHO parental Ca, OX1R antag-1, OX1R antag-2) | GPR7 antag conf 79 | MCHR1 antag 102
CN(C)CC(CCC(CN(C)C)C(O)(c1ccccc1)c1ccccc1)C(O)(c1ccccc1)c1ccccc1 (configuration not stated)	GPR7 antagonist 53.1 (no result: CHO parental Ca, OX1R antag-1, OX1R antag-2) | GPR7 antag conf 61.5 | MCHR1 antag 67.6
CC(C)C[C@H]1CN=C(Nc2ccccc2)N1CCC1CCCC1	none
Clc1ccc(Cn2ncc3c(N4CCCC4)ncnc32)cc1	GPR7 antagonist 25 | GPR7 antag conf inactive | MCHR1 antag inactive
COc1ccc(Cl)cc1N(C(=O)c1ccco1)C(C(=O)NC1CCCC1)c1ccco1 (configuration not stated)	GPR7 antagonist 29 | GPR7 antag conf 28 | MCHR1 antag 22
Cc1ccccc1CC(=O)Nc1ccc(C(=O)N2CCCC2)cc1	none
CSCCC(NC(=O)c1ccco1)C(=O)OC(C)C(=O)NC(=O)NC1CCCCC1 (configuration not stated)	GPR7 antagonist 29 | GPR7 antag conf inactive | MCHR1 antag 48
Cc1ccc(-c2c(=O)n(OCc3ccccn3)c3ccccc3[n+]2[O-])cc1	none (no result: CHO parental Ca, OX1R antag-1, GalR3 antag, OX1R antag-2)
COc1cccc(CNC(=O)CN2C(=O)COc3ccc(S(=O)(=O)N4CCOCC4)cc32)c1	GPR7 antagonist 32.1 | GPR7 antag conf inactive | MCHR1 antag inactive
CC(C)Nc1ncnc2c1cnn2Cc1ccccc1Cl	none
CCOC(=O)C1=C(C)Nc2ccccc2N=C1N	none
CCCCCCN1C[C@H](n2cc(COC(=O)c3ccccc3)nn2)[C@@H](O)C[C@@H]1c1ccc(C)cc1	none (no result: CHO parental Ca, OX1R antag-1, GPR7 antagonist, OX1R antag-2)
CCOC(=O)C(Cc1ccccc1)NC(=O)CCc1nnc2ccc(N3CCOCC3)nn12 (configuration not stated)	none
CCN1CCN(c2c(Cl)cccc2NC(=O)c2ccc([N+](=O)[O-])o2)CC1	OX1R antag-1 56, GPR7 antagonist 28 | GPR7 antag conf 34 | MCHR1 antag 34
Cc1nn(C2CCS(=O)(=O)C2)c(C)c1CN(C)C(=O)c1ccc(F)cc1 (configuration not stated)	none (no result: CHO parental Ca, OX1R antag-1, GPR7 antagonist, OX1R antag-2)
CCOc1cc(NC(=O)Nc2ccc(F)cc2)c(OCC)cc1NC(=O)CC	none
O=C(NCc1ccccc1)[C@H]1CCCN1	none (no result: CHO parental Ca, OX1R antag-1, GPR7 antagonist, OX1R antag-2)
c1ccc(CCn2nnnc2C(c2cccs2)N2CCN(Cc3ccc4c(c3)OCO4)CC2)cc1 (configuration not stated)	GPR7 antagonist 22 | GPR7 antag conf inactive | MCHR1 antag 34
COc1cc(-c2cc(=O)c3ccccc3o2)ccc1O	none
Cn1cc([N+](=O)[O-])c(C(=O)NC2CCCCCCC2)n1	none
Cc1ccccc1C(=O)Nc1ccc2c(c1)CCCN2C(=O)c1cccs1	GPR7 antagonist 25.3 | GPR7 antag conf inactive | MCHR1 antag 34.8
NC(=O)CC[C@H](NC(=O)c1ccc(F)cc1)C(=O)OCC(=O)Nc1ccc(N2CCOCC2)cc1	none
